How the values were obtained:
Thioredoxin reductase [1] = target: T1, Thioredoxin reductase (Homo sapiens, UniProt Q16881+Q9NNW7+Q86VQ6); assay: Inhibitory concentration used to inhibit the enzyme competitively with the substrate; type: protein assay
Summary of the method: (§1)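 Reversible competitive component. About 2 nM placental hTrxR with DTNB 50 μM–1 mM and a single inhibitor concentration (10 nM–1 μM) in phosphate/EDTA buffer, pH 7.4. Started with 200 μM NADPH at 25 °C, TNB formation read at 412 nm. Km' compared with Km without inhibitor; Ki = Km[I]/(Km' − Km).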

Thioredoxin reductase [2] = target: T1, Thioredoxin reductase; assay: Inhibitory concentration at 50% inhibition; type: protein assay
Summary of the method: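 Tight-binding hTrxR inhibition. Human placental TrxR (~2 nM) in 100 mM potassium phosphate, 2 mM EDTA, pH 7.4, reduced with 200 μM NADPH, then preincubated with varying inhibitor for 5 min at 25 °C (footnote says 2 min). Activity started with 3 mM DTNB and read as A412 increase. IC50 taken from dose-response curves.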

Thioredoxin reductase [3] = target: T1, Thioredoxin reductase; assay: Percent TrxR activity after exposure to 1 uM for 270 mins; type: functional
Summary of the method: (§2)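 NCH37 glioblastoma cells in RPMI 1640 with 10% FCS at 37 °C, 5% CO2, given compound once or as doses at 0, 24 and 48 h. Sampled at 30, 90, 270 min or 67 h. Intact cells washed in PBS and sonicated; cleared lysate assayed. TrxR used 100 μM E. coli thioredoxin, with NADPH oxidase background subtracted. GR used the GSSG/NADPH A340 assay. mU/10^6 cells given as % of untreated controls, mean of three experiments.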

Thioredoxin reductase [4] = target: T1, Thioredoxin reductase; assay: Michaelis-Menten constant (Km') for DTNB (5,5'-dithiobis(2-nitrobenzoate) in the presence of the compound; type: protein assay; summary of the method: as §1
Thioredoxin reductase [5] = target: T1, Thioredoxin reductase; assay: Percent TrxR activity after exposure to 10 uM for 67 hrs; type: functional; summary of the method: as §2
[6] = target: Glutathione reductase, mitochondrial (Homo sapiens) (UniProt P00390); assay: Percent GR activity after exposure to 1 uM for 30 min; summary of the method: as §2
Sequence of Glutathione reductase, mitochondrial (Homo sapiens) (P00390 whole entry): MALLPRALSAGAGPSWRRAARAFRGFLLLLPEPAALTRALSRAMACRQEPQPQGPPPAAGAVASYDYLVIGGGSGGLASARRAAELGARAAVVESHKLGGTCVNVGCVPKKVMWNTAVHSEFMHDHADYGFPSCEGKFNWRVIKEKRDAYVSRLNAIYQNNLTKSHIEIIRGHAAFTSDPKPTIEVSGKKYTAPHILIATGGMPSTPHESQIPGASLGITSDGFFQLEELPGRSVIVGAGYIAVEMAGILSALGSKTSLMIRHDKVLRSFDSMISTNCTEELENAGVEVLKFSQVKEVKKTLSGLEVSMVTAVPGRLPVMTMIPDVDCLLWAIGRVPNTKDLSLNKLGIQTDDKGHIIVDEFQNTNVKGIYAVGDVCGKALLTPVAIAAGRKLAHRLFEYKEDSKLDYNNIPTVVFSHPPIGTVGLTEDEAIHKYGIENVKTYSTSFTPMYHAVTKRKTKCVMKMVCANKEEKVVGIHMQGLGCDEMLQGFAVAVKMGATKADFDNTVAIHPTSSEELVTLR

Thioredoxin reductase [7] = target: T1, Thioredoxin reductase; assay: Percent TrxR activity after exposure to 3x10 uM concentration at regular intervals of 0,24,48 hours for the period of 67 hours; type: functional; summary of the method: as §2
Thioredoxin reductase [8] = target: T1, Thioredoxin reductase; assay: Percent TrxR activity after exposure to 1 uM for 67h; type: functional; summary of the method: as §2
Thioredoxin reductase [9] = target: T1, Thioredoxin reductase; assay: Percent TrxR activity after exposure to 5 uM for 67 hr; type: functional; summary of the method: as §2
Thioredoxin reductase [10] = target: T1, Thioredoxin reductase; assay: Percent TrxR activity after exposure to 3x5 uM concentration at regular intervals of 0,24,48 hours for the period of 67 hours; type: functional; summary of the method: as §2
[11] = target: Glutathione reductase, mitochondrial (Homo sapiens) (UniProt P00390); assay: Percent GR activity after exposure to 1 uM for 270 min; summary of the method: as §2
[12] = target: Glutathione reductase, mitochondrial (Homo sapiens) (UniProt P00390); assay: Percent GR activity after exposure to 5 uM for 67 hr; summary of the method: as §2
[13] = target: Glutathione reductase, mitochondrial (Homo sapiens) (UniProt P00390); assay: Percent GR activity after exposure to 3x10 uM concentration at regular intervals of 0,24,48 hours for the period of 67 hours; summary of the method: as §2
[14] = target: Glutathione reductase, mitochondrial (Homo sapiens) (UniProt P00390); assay: Percent GR activity after exposure to 1 uM for 90 min; summary of the method: as §2
[15] = target: Glutathione reductase, mitochondrial (Homo sapiens) (UniProt P00390); assay: Percent GR activity after exposure to 10 uM for 67 hr; summary of the method: as §2
[16] = target: Glutathione reductase, mitochondrial (Homo sapiens) (UniProt P00390); assay: Percent GR activity after exposure to 3x1 uM concentration at regular intervals of 0,24,48 hours for the period of 67 hours; summary of the method: as §2
[17] = target: Glutathione reductase, mitochondrial (Homo sapiens) (UniProt P00390); assay: Percent inhibition of the glutathione reductase after 2 min incubation at 10 uM inhibitory concentration
Summary of the method: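 Human glutathione reductase in 47 mM potassium phosphate, 1 mM EDTA, 200 mM KCl, pH 6.9, 100 μM NADPH. Enzyme preincubated 2 min with 10 μM compound in the assay mixture, then started with 1 mM GSSG at 25 °C. NADPH consumption followed as A340 decrease; percent inhibition versus uninhibited enzyme.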

Thioredoxin reductase [18] = target: T1, Thioredoxin reductase; assay: Percent TrxR activity after exposure to 1 uM for 90 mins; type: functional; summary of the method: as §2
Thioredoxin reductase [19] = target: T1, Thioredoxin reductase; assay: Percent TrxR activity after exposure to 5 uM for 30 mins; type: functional; summary of the method: as §2
Thioredoxin reductase [20] = target: T1, Thioredoxin reductase; assay: Percent TrxR activity after exposure to 3x1 uM concentration at regular intervals of 0,24,48 hours for the period of 67 hours; type: functional; summary of the method: as §2
Thioredoxin reductase [21] = target: T1, Thioredoxin reductase; assay: Percent TrxR activity after exposure to 1 uM for 30 mins; type: functional; summary of the method: as §2
[22] = target: Glutathione reductase, mitochondrial (Homo sapiens) (UniProt P00390); assay: Percent GR activity after exposure to 1 uM for 67 hr; summary of the method: as §2
[23] = target: Glutathione reductase, mitochondrial (Homo sapiens) (UniProt P00390); assay: Percent GR activity after exposure to 3x5 uM concentration at regular intervals of 0,24,48 hours for the period of 67 hours; summary of the method: as §2
Thioredoxin reductase [24] = target: T1, Thioredoxin reductase; assay: Inhibitory concentration for Km'; type: protein assay; summary of the method: as §1
NCH89 = assay: 50% Growth inhibition on NCH89 glioma cell lines; type: functional, cell-based
Summary of the method: (§3)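 BrdU incorporation proliferation assay. 7×10^3 cells/well in RPMI 1640 with 10% FCS, 8 replicas. Compound added 24 h after seeding at 1, 5, 10 or 20 μM, either once or three times at 24 h intervals; 67 h total incubation. BrdU (100 μM final) added 48 h after first addition. Absorbance expressed relative to untreated controls (100%). IC50 ± SD from ≥2 independent experiments.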

HNO 97 cell line = assay: 50% Growth inhibition on HNO97 head and neck squamous carcinoma cell lines; type: functional, cell-based; summary of the method: as §3
HNO199 cell line = assay: 50% Growth inhibition on HNO199 head and neck squamous carcinoma cell lines; type: functional, cell-based; summary of the method: as §3
NCH82 = assay: 50% Growth inhibition on NCH82 glioma cell lines
NCH37 = assay: 50% Growth inhibition on NCH37 glioma cell lines

T1 sequence (Q86VQ6 whole entry, looked up, chain 1 of 3): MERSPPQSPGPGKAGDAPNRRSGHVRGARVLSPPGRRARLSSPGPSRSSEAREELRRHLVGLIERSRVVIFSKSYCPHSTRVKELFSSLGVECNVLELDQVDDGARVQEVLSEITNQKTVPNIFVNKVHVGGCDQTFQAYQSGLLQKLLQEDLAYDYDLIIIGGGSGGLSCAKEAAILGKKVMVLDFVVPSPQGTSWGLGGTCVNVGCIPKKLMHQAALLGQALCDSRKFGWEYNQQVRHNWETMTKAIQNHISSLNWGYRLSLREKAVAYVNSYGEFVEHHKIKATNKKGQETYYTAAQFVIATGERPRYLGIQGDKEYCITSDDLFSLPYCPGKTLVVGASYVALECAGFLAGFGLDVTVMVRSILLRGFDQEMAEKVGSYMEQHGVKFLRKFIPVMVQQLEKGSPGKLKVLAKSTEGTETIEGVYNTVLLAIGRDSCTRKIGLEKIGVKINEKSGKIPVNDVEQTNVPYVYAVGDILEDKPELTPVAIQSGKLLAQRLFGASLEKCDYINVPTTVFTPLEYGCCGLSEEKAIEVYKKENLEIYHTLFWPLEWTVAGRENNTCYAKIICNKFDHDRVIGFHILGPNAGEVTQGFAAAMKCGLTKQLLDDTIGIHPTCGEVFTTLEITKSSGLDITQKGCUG
T1 sequence (Q9NNW7 whole entry, looked up, chain 2 of 3): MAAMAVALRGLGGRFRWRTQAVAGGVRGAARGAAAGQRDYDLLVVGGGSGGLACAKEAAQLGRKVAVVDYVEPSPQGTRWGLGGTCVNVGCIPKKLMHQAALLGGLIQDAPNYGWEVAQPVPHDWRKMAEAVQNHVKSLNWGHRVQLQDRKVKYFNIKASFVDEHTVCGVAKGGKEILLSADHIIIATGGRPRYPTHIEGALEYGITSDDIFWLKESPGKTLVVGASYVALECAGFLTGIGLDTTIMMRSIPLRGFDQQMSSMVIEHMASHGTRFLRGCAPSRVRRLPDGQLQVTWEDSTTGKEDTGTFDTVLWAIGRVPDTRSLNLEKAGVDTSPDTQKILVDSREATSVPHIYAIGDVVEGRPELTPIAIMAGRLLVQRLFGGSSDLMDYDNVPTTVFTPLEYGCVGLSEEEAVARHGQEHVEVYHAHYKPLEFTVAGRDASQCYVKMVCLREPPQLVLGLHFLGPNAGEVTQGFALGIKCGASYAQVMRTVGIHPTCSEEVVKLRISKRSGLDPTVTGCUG
T1 sequence (Q16881 whole entry, looked up, chain 3 of 3): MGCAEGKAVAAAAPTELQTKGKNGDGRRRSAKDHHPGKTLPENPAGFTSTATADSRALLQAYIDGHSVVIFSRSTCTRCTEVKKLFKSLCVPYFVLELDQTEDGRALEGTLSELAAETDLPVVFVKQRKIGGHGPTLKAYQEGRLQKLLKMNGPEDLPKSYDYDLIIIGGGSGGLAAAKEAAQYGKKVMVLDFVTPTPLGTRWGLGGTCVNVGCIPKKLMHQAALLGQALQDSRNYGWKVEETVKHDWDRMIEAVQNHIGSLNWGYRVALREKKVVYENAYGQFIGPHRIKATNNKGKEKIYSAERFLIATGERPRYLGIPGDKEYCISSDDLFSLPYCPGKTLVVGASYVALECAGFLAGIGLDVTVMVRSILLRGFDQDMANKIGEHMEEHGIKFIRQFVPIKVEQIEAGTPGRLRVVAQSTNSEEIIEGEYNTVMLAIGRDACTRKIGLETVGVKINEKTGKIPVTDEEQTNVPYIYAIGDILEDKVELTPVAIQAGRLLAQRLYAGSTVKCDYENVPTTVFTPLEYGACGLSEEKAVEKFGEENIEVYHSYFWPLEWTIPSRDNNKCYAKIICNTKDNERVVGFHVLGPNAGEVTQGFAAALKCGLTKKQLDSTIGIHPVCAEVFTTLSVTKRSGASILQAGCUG

| Ki (Thioredoxin reductase [1]) [nM] | IC50 (Thioredoxin reductase [2]) [nM] | Km' (Thioredoxin reductase [4]) [µM] | inhibition [17] [%] | [I] for Km' (Thioredoxin reductase [24]) [µM] | Substance | also measured |
| --- | --- | --- | --- | --- | --- | --- |
| – | – | 1060 | 90 | 0.05 | 4-Mercaptopyridine (4'-chloro-2,2':6',2''-terpyridine)platinum (II) Nitrate [listing 1 of 2 here] | Activity (Thioredoxin reductase [3]): 90%; Activity (Thioredoxin reductase [5]): 80%; Activity [6]: 90%; Activity (Thioredoxin reductase [7]): 5%; Activity (Thioredoxin reductase [8]): 160%; Activity (Thioredoxin reductase [9]): 130%; Activity (Thioredoxin reductase [10]): 60%; Activity [11]: 110%; Activity [12]: 200%; Activity [13]: 180%; Activity [14]: 90%; Activity [15]: 260%; Activity [16]: 180%; Activity (Thioredoxin reductase [18]): 50%; Activity (Thioredoxin reductase [19]): 30%; Activity (Thioredoxin reductase [20]): 110%; Activity (Thioredoxin reductase [21]): 50%; Activity [22]: 220%; Activity [23]: 220% |
| 5 | 4 | – | – | – | 4-Mercaptopyridine (4'-chloro-2,2':6',2''-terpyridine)platinum (II) Nitrate [listing 2 of 2 here] | IC50 (NCH89): 2500 nM; IC50 (HNO 97 cell line): 5500 nM; IC50 (HNO199 cell line): 9200 nM; IC50 (NCH82): 7400 nM; IC50 (NCH37): 10500 nM |
| 17 | 7 | – | – | – | 2-Mercaptopyrimidine (4'-chloro-2,2':6',2''-terpyridine)platinum (II) Nitrate [listing 1 of 2 here] | – |
| – | – | 399 | 7 | 1 | 4-Mercaptoethanol-(2,2':6',2''-terpyridine)platinum (II) Nitrate [listing 1 of 2 here] | – |
| – | – | 1010 | 20 | 0.1 | 2-Mercaptoimidazole Bis[(4'-chloro-2,2':6',2''-terpyridine)platinum (II)] Trinitrate [listing 1 of 2 here] | – |
| 11 | 3 | – | – | – | 2-Mercaptoimidazole Bis[(4'-chloro-2,2':6',2''-terpyridine)platinum (II)] Trinitrate [listing 2 of 2 here] | – |

More lines, now with the values behind:

| Substance | Ki (Thioredoxin reductase [1]) [nM] | IC50 (Thioredoxin reductase [2]) [nM] | Km' (Thioredoxin reductase [4]) [µM] | inhibition [17] [%] | [I] for Km' (Thioredoxin reductase [24]) [µM] | also measured |
| --- | --- | --- | --- | --- | --- | --- |
| 4-Mercaptoethanol-(2,2':6',4'-chloro,2''-terpyridine)platinum (II) Nitrate [listing 1 of 2 here] | 22 | 30 | – | – | – | – |
| 2-Mercaptopyridine (4'-chloro-2,2':6',2''-terpyridine)platinum (II) Nitrate [listing 1 of 2 here] | 7 | 6 | – | – | – | – |
| 4-Mercaptoethanol-(2,2':6',2''-terpyridine)platinum (II) Nitrate [listing 2 of 2 here] | 348 | 35 | – | – | – | – |
| 4-Mercaptoethanol-(2,2':6',4'-chloro,2''-terpyridine)platinum (II) Nitrate [listing 2 of 2 here] | – | – | 4740 | 55 | 1 | – |
| 2-Mercaptopyrimidine (4'-chloro-2,2':6',2''-terpyridine)platinum (II) Nitrate [listing 2 of 2 here] | – | – | 715 | 66 | 0.1 | – |
| 2-Mercaptopyridine (4'-chloro-2,2':6',2''-terpyridine)platinum (II) Nitrate [listing 2 of 2 here] | – | – | 247 | 47 | 0.01 | – |
